The text below walks through data of PubChem BioAssay.

What is called viability is a read-out of living cells in per cent, often relative to untreated cells. In general, inhibition refers to the change of the read-out against control, counted positive when it falls.

Calls of active or inactive are those of the source.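 The calls were made as follows, unless noted: active = Her2 level under about 52% in both replicate screens, with viability over 70% of control (limit read from the data); inconclusive = Her2 under the limit in one screen only, or viability under 70%; inactive = Her2 level above the set limit.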

Assay [1] is described as follows: Her2 expression decrease, cell viability multiplex – SKBR3 breast tumor cells, AlphaScreen, ATP viability, primary screen (AID 461).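 As to Her2 level: lower value means less Her2 protein in the cells.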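 As to viability: percent of carrier control wells set as 100% viability.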 The conditions noted are these: SKBR3 Her2 protein level, 18-24 h, measured here: SKBR3 viability, ATP luminescence, at 10 µM. For orientation: Alpha assays give light when donor and acceptor beads are brought close together.
Assay [2] has as its target Receptor tyrosine-protein kinase erbB-2 (Homo sapiens) (UniProt P04626). The description is as above. The following applies: 18-24 h, at 10 µM, stronger effect = lower value.
The nature of assay [3]: reduced viability of SK-BR-3 breast cancer cells – cell-based, 24 h, human, pilot screen (AID 572;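 active = viability at or below 10% of carrier control in both of two separate runs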;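 also: compound exposure lasted between 18 and 24 h rather than exactly 24 h; 100% = carrier-treated control wells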). The conditions noted are these: SK-BR-3 viability, CellTiter-Glo luminescence, at 10 µM, stronger effect = lower value.
Assay [4] is described as follows: HUVEC growth inhibition – cell-based, human, primary screen (AID 575;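 active = viability at or below 30% in both replicate assays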;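 also: 100% = median of untreated cell wells with 0.1% DMSO on each plate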). The following applies: HUVEC proliferation, CellTiter-Glo luminescence, 72 h; at 10 µM; stronger effect = lower value. In short, it runs like this: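 Test system: HUVEC primary cells. Quantity: 1250 endothelial cells in each well. Dosing: single-point 10 µM, DMSO 0.1% final. Incubation: 72 h treatment at 37 °C. Measured by: CTG luminescence. Control set: DMSO cell controls and MePR drug controls. Plate: collagen-coated 384-well format.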
Background: Cellular ATP, detected with luciferase, serves as a proxy for viable cell number.

Assay [5] in a line: H69AR cell proliferation blockers – human, duplicate replicates, primary screen (AID 580;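 active = viability at or under a set limit in both replicates, limit being median viability minus 3 SD, cut at about 48% in these data, passing the limit was not always enough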;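 also: 100% = mean luminescence of untreated wells and 0% = no signal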). The conditions noted are these: H69AR lung tumor cells viability, ATP luminescence, 72 h; at 10 µM; stronger effect = lower value.
Assay [6] can be described thus: MRP1 drug-resistance reversers in H69AR cells – cell-based, doxorubicin co-treatment, pilot screen (AID 601;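 active = viability loss from added drug above about 55%, and viability with drug at most 40%, in both replicates, limit read from the data, passing the limit was not always enough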). The conditions noted are these: CellTiter-Glo, 72 h, at 10 µM; for differential viability (reversal): stronger effect = higher value.
Assay [7] in a line: yeast transport mutant growth inhibition pilot in 384-well plates, post-Golgi transport modulator project (AID 636; in the data active = inhibition above about 31%). The conditions noted are these: absorbance 615 nm, about 18 h, stronger effect = higher value.
The nature of assay [8]: growth suppression of yeast trafficking mutant, preliminary HTS, modulators of trafficking downstream of Golgi apparatus project, 1536-format plate, OD 615 nm (AID 637; in the data active = inhibition above about 30%). The conditions noted are these: yeast transport mutant growth, absorbance 615 nm, 18 h; stronger effect = higher value.
The mark [9] stands for this setting: H69AR cells + 2 uM doxorubicin, measured here: viability with 2 uM doxorubicin, stronger effect = lower value.
Where [10] appears, read: H69AR cells, compound alone cytotoxicity.

Chain of Receptor tyrosine-protein kinase erbB-2 (Homo sapiens) (P04626 whole entry, looked up): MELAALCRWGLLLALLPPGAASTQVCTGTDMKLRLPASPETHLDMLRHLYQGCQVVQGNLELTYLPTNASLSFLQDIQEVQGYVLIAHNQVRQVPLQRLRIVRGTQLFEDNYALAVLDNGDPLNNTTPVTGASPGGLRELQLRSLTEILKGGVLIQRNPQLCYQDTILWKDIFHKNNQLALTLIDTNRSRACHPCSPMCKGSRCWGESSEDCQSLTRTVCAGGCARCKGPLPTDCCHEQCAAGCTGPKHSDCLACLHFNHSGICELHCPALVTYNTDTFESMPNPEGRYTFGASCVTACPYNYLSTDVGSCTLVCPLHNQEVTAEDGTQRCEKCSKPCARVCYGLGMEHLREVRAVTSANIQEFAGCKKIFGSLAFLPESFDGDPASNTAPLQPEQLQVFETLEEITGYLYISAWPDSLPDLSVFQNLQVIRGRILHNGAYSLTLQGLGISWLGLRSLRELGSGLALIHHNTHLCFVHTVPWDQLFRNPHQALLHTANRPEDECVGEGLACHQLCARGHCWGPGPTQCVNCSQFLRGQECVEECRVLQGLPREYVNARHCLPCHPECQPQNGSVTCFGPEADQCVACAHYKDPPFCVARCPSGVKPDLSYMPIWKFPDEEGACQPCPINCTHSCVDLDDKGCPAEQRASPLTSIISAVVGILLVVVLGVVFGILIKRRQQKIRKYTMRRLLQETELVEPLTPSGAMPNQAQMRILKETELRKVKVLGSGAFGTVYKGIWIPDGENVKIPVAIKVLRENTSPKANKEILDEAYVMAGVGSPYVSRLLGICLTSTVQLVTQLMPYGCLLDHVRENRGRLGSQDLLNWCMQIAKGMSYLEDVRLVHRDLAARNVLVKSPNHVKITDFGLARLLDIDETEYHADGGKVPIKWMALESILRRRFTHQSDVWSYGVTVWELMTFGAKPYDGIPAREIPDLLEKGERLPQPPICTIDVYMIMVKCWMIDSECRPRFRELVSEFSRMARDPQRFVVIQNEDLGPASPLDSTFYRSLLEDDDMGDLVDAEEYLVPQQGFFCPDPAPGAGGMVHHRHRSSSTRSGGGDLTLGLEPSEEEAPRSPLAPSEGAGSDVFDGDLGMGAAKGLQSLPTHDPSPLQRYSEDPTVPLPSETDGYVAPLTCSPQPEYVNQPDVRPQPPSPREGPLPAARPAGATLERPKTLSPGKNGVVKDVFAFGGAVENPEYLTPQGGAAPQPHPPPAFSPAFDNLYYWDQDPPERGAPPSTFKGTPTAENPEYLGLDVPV

For `CCCC(=O)N1c2ccccc2NC2=C(C(=O)CCC2)C1c1ccc(F)cc1` (stereo not given), the viability in assay [1] is 98.5%; in assay [3], 98.5% (inactive); in assay [4] it was 96.9% (inactive); in assay [5], 91.6% (inactive); in assay [6] (setting [9]), 91.7%; in assay [6] (setting [10]) it was 91.6%. For the same compound, in assay [2], the Her2 level was 78% (inactive). Besides, the differential viability (reversal) in assay [6] (H69AR cells + 2 uM doxorubicin) is -0.1% (inactive). Besides, the values for the inhibition in assay [7] and in assay [8] were -0.14% (inactive) and 3.81% (inactive), respectively.

Take `Cc1csc2nc3ccccc3c(=O)n12`: the viability was 100% in assay [1]; 100% (inactive) in assay [3]; 103% (inactive) in assay [4]; 94.7% (inactive) in assay [5]; 93.2% in assay [6] (setting [9]); 94.7% in assay [6] (setting [10]). Further, the Her2 level in assay [2] was 91% (inactive). The differential viability (reversal) in assay [6] (H69AR cells + 2 uM doxorubicin) is 1.49% (inactive). The values for the inhibition in assay [7] and in assay [8] were -1.84% (inactive) and 1.31% (inactive), respectively.

As to `CCCn1c2c(c(O)c(C(=O)NC)c1=O)CCCC2`, the viability in assay [1] was 124%; in assay [3], 124% (inactive); in assay [4], 92.7% (inactive); in assay [5], 86% (inactive); in assay [6] (setting [9]) it was 93.3%; in assay [6] (setting [10]), 86%. Also, the Her2 level in assay [2] was 95% (inactive). Besides, the differential viability (reversal) in assay [6] (H69AR cells + 2 uM doxorubicin) was -7.29% (inactive). The figures for the inhibition in assay [7] and in assay [8] were -4.34% (inactive) and 2.42% (inactive), respectively.

`c1ccc2c(Cn3ccnc3)c[nH]c2c1`: the viability was 109% in assay [1]; 109% (inactive) in assay [3]; 85.3% (inactive) in assay [4]; 86% (inactive) in assay [5]; 91.4% in assay [6] (setting [9]); 86% in assay [6] (setting [10]). In addition, the Her2 level in assay [2] was 114% (inactive). Further, the differential viability (reversal) in assay [6] (H69AR cells + 2 uM doxorubicin) is -5.34% (inactive). Further, the inhibition is -5.19% (inactive) in assay [7] and -2.62% (inactive) in assay [8].

On to `CCN(CC)S(=O)(=O)c1ccc(N2CCCC2)c(C(=O)OCC(=O)/C(C#N)=C(\C)N)c1`, for which the viability in assay [1] was 91%; in assay [3] it was 91% (inactive); in assay [4], 66.7% (inactive); in assay [5], 82.6% (inactive); in assay [6] (setting [9]), 93.7%; in assay [6] (setting [10]), 82.6%. In addition, the Her2 level in assay [2] is 92.5% (inactive). Further, the differential viability (reversal) in assay [6] (H69AR cells + 2 uM doxorubicin) was -11.1% (inactive). Moreover, the inhibition in assay [7] was -6.4% (inactive); in assay [8] it was 1.97% (inactive).

For the compound `O=C(NCC1CCCO1)C1CCCN(Cc2cnn(-c3ccccc3)c2-n2cccc2)C1` (stereo not given), the viability in assay [1] was 83.5%; in assay [3] it was 83.5% (inactive); in assay [4], 83.4% (inactive); in assay [5] it was 85.2% (inactive); in assay [6] (setting [9]), 44.5%; in assay [6] (setting [10]), 85.2%. Moreover, the Her2 level in assay [2] was 124% (inactive). Also, in assay [6] (H69AR cells + 2 uM doxorubicin), the differential viability (reversal) is 40.7% (inactive). For the same compound, the inhibition in assay [7] is -1.45% (inactive); in assay [8], -8.33% (inactive).

`CCOC(=O)c1c(NC(=O)CSc2nnc(-c3cccnc3)o2)sc(C)c1C`: the viability was 120% in assay [1]; 120% (inactive) in assay [3]; 103% (inactive) in assay [4]; 99.1% (inactive) in assay [5]; 85.1% in assay [6] (setting [9]); 99.1% in assay [6] (setting [10]). Moreover, the Her2 level in assay [2] is 104% (inactive). The differential viability (reversal) in assay [6] (H69AR cells + 2 uM doxorubicin) is 14% (inactive). Besides, the inhibition is -4.34% (inactive) in assay [7] and -8.73% (inactive) in assay [8].

With `O=C(Nc1cccc(NC(=O)c2cccnc2)c1)c1cccnc1`, the viability was 89% in assay [1]; 89% (inactive) in assay [3]; 119% (inactive) in assay [4]; 86.7% (inactive) in assay [5]; 88.9% in assay [6] (setting [9]); 86.7% in assay [6] (setting [10]). The Her2 level in assay [2] was 80% (inactive). Besides, the differential viability (reversal) in assay [6] (H69AR cells + 2 uM doxorubicin) was -2.21% (inactive). The figures for the inhibition in assay [7] and in assay [8] were -5% (inactive) and 1.67% (inactive), respectively.

Take `Cc1cc(NC(=O)Cc2cn3ccsc3n2)n(-c2ccccc2)n1`: the viability was 91% in assay [1]; 91% (inactive) in assay [3]; 91.8% (inactive) in assay [4]; 94.9% (inactive) in assay [5]; 89.9% in assay [6] (setting [9]); 94.9% in assay [6] (setting [10]). In assay [2], the Her2 level is 103% (inactive). Also, in assay [6] (H69AR cells + 2 uM doxorubicin), the differential viability (reversal) was 5.08% (inactive). In addition, the inhibition in assay [7] was -0.64% (inactive); in assay [8] it was 0.33% (inactive).

As to `CCOC(=O)c1[nH]c(C)c(C(=O)N2CCN(C(=O)c3ccco3)CC2)c1C`, the viability in assay [1] is 88.5%; in assay [3], 88.5% (inactive); in assay [4], 98.4% (inactive); in assay [5], 97.8% (inactive); in assay [6] (setting [9]) it was 95.6%; in assay [6] (setting [10]), 97.8%. The Her2 level in assay [2] is 95.5% (inactive). Moreover, the differential viability (reversal) in assay [6] (H69AR cells + 2 uM doxorubicin) is 2.2% (inactive). Further, the inhibition in assay [7] was -11.6% (inactive); in assay [8], -0.48% (inactive).
